Measurements reported in ChEMBL document CHEMBL1153559, “Role of a sodium-dependent symporter homologue in the thermosensitivity of beta-lactam antibiotic resistance and cell wall composition in Staphylococcus aureus” (2008).
In brackets after ≈: the same amount, converted by molar mass. Bridge positions count the residues as written; N and C are the ends. Square brackets hold non-standard residues; d marks the D form. Peptide text beside a SMILES is read from it. * marks the point of attachment. Ileψ(thiazoline)Cys = CC[C@H](C)[C@H](N)C1=N[C@H](C(=O)*)CS1; dOrn = NCCC[C@@H](N)C(=O)O

Assays:
Type in all cases: functional
Staphylococcus aureus [1] = test: Antimicrobial activity against methicillin-resistant Staphylococcus aureus COL at 37 degC by population analysis method
Method in brief: (§1)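 Population analysis: S. aureus cultures were grown overnight in TSB, then plated at different cell concentrations on agar containing twofold serial methicillin concentrations. Colonies were counted after 48 h of incubation at 37 or 42°C, giving a methicillin resistance profile.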

Staphylococcus aureus [2] = test: Antimicrobial activity against methicillin-resistant Staphylococcus aureus COL at 42 degC by population analysis method; method in brief: as §1
Staphylococcus aureus [3] = test: Antimicrobial activity against methicillin-resistant Staphylococcus aureus COL transposon mutant C245 harboring Tn551 gene at 42 degC by population analysis method; method in brief: as §1
Staphylococcus aureus [4] = test: Antimicrobial activity against SCCmec type 1 methicillin-resistant Staphylococcus aureus COL C245Td expressing symporter gene smr1 at 37 degC incubated for 24 hrs by E-test
Staphylococcus aureus [5] = test: Antimicrobial activity against SCCmec type 1 methicillin-resistant Staphylococcus aureus COL C245Td expressing symporter gene smr1 at 42 degC incubated for 24 hrs by E-test
Staphylococcus aureus [6] = test: Antimicrobial activity against SCCmec type 1 methicillin-resistant Staphylococcus aureus COL D19455 expressing symporter gene smr1 at 37 degC incubated for 24 hrs by E-test; conditions: COL D19455, 24 h
Staphylococcus aureus [7] = test: Antimicrobial activity against SCCmec type 1 methicillin-resistant Staphylococcus aureus COL D19455 expressing symporter gene smr1 at 42 degC incubated for 24 hrs by E-test; conditions: COL D19455, 24 h
Staphylococcus aureus [8] = test: Antimicrobial activity against SCCmec type 1 methicillin-resistant Staphylococcus aureus COL D19455-T2 expressing symporter gene smr1 at 37 degC incubated for 24 hrs by E-test; conditions: COL D19455-T2, 24 h
Staphylococcus aureus [9] = test: Antimicrobial activity against SCCmec type 1 methicillin-resistant Staphylococcus aureus COL D19455-T2 expressing symporter gene smr1 at 42 degC incubated for 24 hrs by E-test; conditions: COL D19455-T2, 24 h
Staphylococcus aureus [10] = test: Antimicrobial activity against SCCmec type 1 methicillin-resistant Staphylococcus aureus COL E2125 expressing symporter gene smr1 at 37 degC incubated for 24 hrs by E-test; conditions: COL E2125, 24 h
Staphylococcus aureus [11] = test: Antimicrobial activity against SCCmec type 1 methicillin-resistant Staphylococcus aureus COL E2125 expressing symporter gene smr1 at 42 degC incubated for 24 hrs by E-test; conditions: COL E2125, 24 h
Staphylococcus aureus [12] = test: Antimicrobial activity against SCCmec type 1 methicillin-resistant Staphylococcus aureus COL E2125-T2 expressing symporter gene smr1 at 37 degC incubated for 24 hrs by E-test; conditions: COL E2125-T2, 24 h
Staphylococcus aureus [13] = test: Antimicrobial activity against SCCmec type 1 methicillin-resistant Staphylococcus aureus COL E2125-T2 expressing symporter gene smr1 at 42 degC incubated for 24 hrs by E-test; conditions: COL E2125-T2, 24 h
Staphylococcus aureus [14] = test: Antimicrobial activity against SCCmec type 1 methicillin-resistant Staphylococcus aureus COL E3005 expressing symporter gene smr1 at 37 degC incubated for 24 hrs by E-test; conditions: COL E3005, 24 h
Staphylococcus aureus [15] = test: Antimicrobial activity against SCCmec type 1 methicillin-resistant Staphylococcus aureus COL E3005 expressing symporter gene smr1 at 42 degC incubated for 24 hrs by E-test; conditions: COL E3005, 24 h
Staphylococcus aureus [16] = test: Antimicrobial activity against SCCmec type 1 methicillin-resistant Staphylococcus aureus COL E3005-T4 expressing symporter gene smr1 at 37 degC incubated for 24 hrs by E-test; conditions: COL E3005-T4, 24 h
Staphylococcus aureus [17] = test: Antimicrobial activity against SCCmec type 1 methicillin-resistant Staphylococcus aureus COL E3005-T4 expressing symporter gene smr1 at 42 degC incubated for 24 hrs by E-test; conditions: COL E3005-T4, 24 h
Staphylococcus aureus [18] = test: Antimicrobial activity against SCCmec type 4 methicillin-resistant Staphylococcus aureus COL MW2 expressing symporter gene smr1 at 37 degC incubated for 24 hrs by E-test; conditions: COL MW2, 24 h
Staphylococcus aureus [19] = test: Antimicrobial activity against SCCmec type 4 methicillin-resistant Staphylococcus aureus COL MW2 expressing symporter gene smr1 at 42 degC incubated for 24 hrs by E-test; conditions: COL MW2, 24 h
Staphylococcus aureus [20] = test: Antimicrobial activity against SCCmec type 4 methicillin-resistant Staphylococcus aureus COL MW2-T expressing symporter gene smr1 at 37 degC incubated for 24 hrs by E-test
Staphylococcus aureus [21] = test: Antimicrobial activity against SCCmec type 4 methicillin-resistant Staphylococcus aureus COL MW2-T expressing symporter gene smr1 at 42 degC incubated for 24 hrs by E-test
Staphylococcus aureus [22] = test: Antimicrobial activity against SCCmec type 3 methicillin-resistant Staphylococcus aureus COL 301 expressing symporter gene smr1 at 37 degC incubated for 24 hrs by E-test; conditions: COL 301, 24 h
Staphylococcus aureus [23] = test: Antimicrobial activity against SCCmec type 3 methicillin-resistant Staphylococcus aureus COL 301 expressing symporter gene smr1 at 42 degC incubated for 24 hrs by E-test; conditions: COL 301, 24 h
Staphylococcus aureus [24] = test: Antimicrobial activity against SCCmec type 3 methicillin-resistant Staphylococcus aureus COL 301-T6 expressing symporter gene smr1 at 37 degC incubated for 24 hrs by E-test; conditions: COL 301-T6, 24 h
Staphylococcus aureus [25] = test: Antimicrobial activity against SCCmec type 3 methicillin-resistant Staphylococcus aureus COL 301-T6 expressing symporter gene smr1 at 42 degC incubated for 24 hrs by E-test; conditions: COL 301-T6, 24 h
Staphylococcus aureus [26] = test: Antimicrobial activity against SCCmec type 1 methicillin-resistant Staphylococcus aureus COL 319 expressing symporter gene smr1 at 37 degC incubated for 24 hrs by E-test; conditions: COL 319, 24 h
Staphylococcus aureus [27] = test: Antimicrobial activity against SCCmec type 1 methicillin-resistant Staphylococcus aureus COL 319 expressing symporter gene smr1 at 42 degC incubated for 24 hrs by E-test; conditions: COL 319, 24 h
Staphylococcus aureus [28] = test: Antimicrobial activity against SCCmec type 1 methicillin-resistant Staphylococcus aureus COL 319-T1 expressing symporter gene smr1 at 37 degC incubated for 24 hrs by E-test; conditions: COL 319-T1, 24 h
Staphylococcus aureus [29] = test: Antimicrobial activity against SCCmec type 1 methicillin-resistant Staphylococcus aureus COL 319-T1 expressing symporter gene smr1 at 42 degC incubated for 24 hrs by E-test; conditions: COL 319-T1, 24 h
Staphylococcus aureus [30] = test: Antimicrobial activity against SCCmec type 1 methicillin-resistant Staphylococcus aureus COL 404 expressing symporter gene smr1 at 37 degC incubated for 24 hrs by E-test; conditions: COL 404, 24 h
Staphylococcus aureus [31] = test: Antimicrobial activity against SCCmec type 1 methicillin-resistant Staphylococcus aureus COL 404 expressing symporter gene smr1 at 42 degC incubated for 24 hrs by E-test; conditions: COL 404, 24 h
Staphylococcus aureus [32] = test: Antimicrobial activity against SCCmec type 1 methicillin-resistant Staphylococcus aureus COL 404-T3 expressing symporter gene smr1 at 37 degC incubated for 24 hrs by E-test; conditions: COL 404-T3, 24 h
Staphylococcus aureus [33] = test: Antimicrobial activity against SCCmec type 1 methicillin-resistant Staphylococcus aureus COL 404-T3 expressing symporter gene smr1 at 42 degC incubated for 24 hrs by E-test; conditions: COL 404-T3, 24 h
Staphylococcus aureus [34] = test: Antimicrobial activity against SCCmec type 1 methicillin-resistant Staphylococcus aureus COL RUSA11 expressing symporter gene smr1 at 37 degC incubated for 24 hrs by E-test; conditions: COL RUSA11, 24 h
Staphylococcus aureus [35] = test: Antimicrobial activity against SCCmec type 1 methicillin-resistant Staphylococcus aureus COL RUSA11 expressing symporter gene smr1 at 42 degC incubated for 24 hrs by E-test; conditions: COL RUSA11, 24 h
Staphylococcus aureus [36] = test: Antimicrobial activity against SCCmec type 1 methicillin-resistant Staphylococcus aureus COL RUSA11-T3 expressing symporter gene smr1 at 37 degC incubated for 24 hrs by E-test; conditions: COL RUSA11-T3, 24 h
Staphylococcus aureus [37] = test: Antimicrobial activity against SCCmec type 1 methicillin-resistant Staphylococcus aureus COL RUSA11-T3 expressing symporter gene smr1 at 42 degC incubated for 24 hrs by E-test; conditions: COL RUSA11-T3, 24 h

CC[C@H](C)[C@H](N)C1=N[C@H](C(=O)N[C@@H](CC(C)C)C(=O)N[C@H](CCC(=O)O)C(=O)N[C@H](C(=O)N[C@H]2CCCCNC(=O)[C@H](CC(N)=O)NC(=O)[C@@H](CC(=O)O)NC(=O)[C@H](Cc3cnc[nH]3)NC(=O)[C@@H](Cc3ccccc3)NC(=O)[C@H]([C@@H](C)CC)NC(=O)[C@@H](CCCN)NC2=O)[C@@H](C)CC)CS1 [BACITRACIN] ({Ileψ(thiazoline)Cys}-L[dE]IK[dOrn]I[dF]H[dD]N; lactam 4-C)
MIC (Staphylococcus aureus [1]): 50 µg/mL (≈ 35.1 µM) | MIC (Staphylococcus aureus [2]): 50 µg/mL (≈ 35.1 µM)

N[C@@H]1CONC1=O [CYCLOSERINE]
MIC (Staphylococcus aureus [1]): 50 µg/mL (≈ 490 µM) | MIC (Staphylococcus aureus [2]): 50 µg/mL (≈ 490 µM)

C[C@@H]1O[C@@H]1P(=O)(O)O [FOSFOMYCIN]
MIC (Staphylococcus aureus [1]): 50 µg/mL (≈ 362 µM) | MIC (Staphylococcus aureus [2]): 25 µg/mL (≈ 181 µM)

COc1cccc(OC)c1C(=O)N[C@@H]1C(=O)N2[C@@H]1SC(C)(C)[C@@H]2C(=O)O [METHICILLIN]
MIC (Staphylococcus aureus [3]): 400 µg/mL (≈ 1050 µM)

Cc1onc(-c2ccccc2)c1C(=O)N[C@@H]1C(=O)N2[C@@H]1SC(C)(C)[C@@H]2C(=O)O [OXACILLIN]
MIC (Staphylococcus aureus [4]): > 256 µg/mL | MIC (Staphylococcus aureus [5]): > 256 µg/mL | MIC (Staphylococcus aureus [6]): 1 µg/mL (≈ 2.49 µM) | MIC (Staphylococcus aureus [7]): 0.25 µg/mL (≈ 0.623 µM) | MIC (Staphylococcus aureus [8]): 64 µg/mL (≈ 159 µM) | MIC (Staphylococcus aureus [9]): 0.25 µg/mL (≈ 0.623 µM) | MIC (Staphylococcus aureus [10]): 1 µg/mL (≈ 2.49 µM) | MIC (Staphylococcus aureus [11]): 0.25 µg/mL (≈ 0.623 µM) | MIC (Staphylococcus aureus [12]): 128 µg/mL (≈ 319 µM) | MIC (Staphylococcus aureus [13]): 0.5 µg/mL (≈ 1.25 µM) | MIC (Staphylococcus aureus [14]): 1.5 µg/mL (≈ 3.74 µM) | MIC (Staphylococcus aureus [15]): 0.5 µg/mL (≈ 1.25 µM) | MIC (Staphylococcus aureus [16]): 12 µg/mL (≈ 29.9 µM) | MIC (Staphylococcus aureus [17]): 0.38 µg/mL (≈ 0.947 µM) | MIC (Staphylococcus aureus [18]): 0.75 µg/mL (≈ 1.87 µM) | MIC (Staphylococcus aureus [19]): 0.75 µg/mL (≈ 1.87 µM) | MIC (Staphylococcus aureus [20]): 8 µg/mL (≈ 19.9 µM) | MIC (Staphylococcus aureus [21]): 0.75 µg/mL (≈ 1.87 µM) | MIC (Staphylococcus aureus [22]): > 256 µg/mL | MIC (Staphylococcus aureus [23]): 1 µg/mL (≈ 2.49 µM) | MIC (Staphylococcus aureus [24]): > 256 µg/mL | MIC (Staphylococcus aureus [25]): 16 µg/mL (≈ 39.9 µM) | MIC (Staphylococcus aureus [26]): > 256 µg/mL | MIC (Staphylococcus aureus [27]): 0.75 µg/mL (≈ 1.87 µM) | MIC (Staphylococcus aureus [28]): > 256 µg/mL | MIC (Staphylococcus aureus [29]): > 256 µg/mL | MIC (Staphylococcus aureus [30]): > 256 µg/mL | MIC (Staphylococcus aureus [31]): 1 µg/mL (≈ 2.49 µM) | MIC (Staphylococcus aureus [32]): > 256 µg/mL | MIC (Staphylococcus aureus [33]): > 256 µg/mL | MIC (Staphylococcus aureus [34]): 0.5 µg/mL (≈ 1.25 µM) | MIC (Staphylococcus aureus [35]): 0.19 µg/mL (≈ 0.473 µM) | MIC (Staphylococcus aureus [36]): 4 µg/mL (≈ 9.96 µM) | MIC (Staphylococcus aureus [37]): 0.25 µg/mL (≈ 0.623 µM)

CN(C)[C@@H]1C(O)=C(C(N)=O)C(=O)[C@@]2(O)C(O)=C3C(=O)c4c(O)cccc4[C@@](C)(O)[C@H]3C[C@@H]12 [TETRACYCLINE]
MIC (Staphylococcus aureus [1]): 100 µg/mL (≈ 225 µM) | MIC (Staphylococcus aureus [2]): 100 µg/mL (≈ 225 µM)

CN[C@H](CC(C)C)C(=O)N[C@H]1C(=O)N[C@@H](CC(N)=O)C(=O)N[C@H]2C(=O)N[C@H]3C(=O)N[C@H](C(=O)N[C@H](C(=O)O)c4cc(O)cc(O)c4-c4cc3ccc4O)[C@H](O)c3ccc(c(Cl)c3)Oc3cc2cc(c3O[C@@H]2O[C@H](CO)[C@@H](O)[C@H](O)[C@H]2O[C@H]2C[C@](C)(N)[C@H](O)[C@H](C)O2)Oc2ccc(cc2Cl)[C@H]1O [VANCOMYCIN]
MIC (Staphylococcus aureus [1]): 1.5 µg/mL (≈ 1.04 µM) | MIC (Staphylococcus aureus [2]): 3 µg/mL (≈ 2.07 µM)
